Assay results as given in ChEMBL document CHEMBL1124558, “Differential effects of a series of hydroxamic acid derivatives on 5-lipoxygenase and cyclooxygenase from neutrophils and 12-lipoxygenase from platelets and their in vivo effects on inflammation and anaphylaxis” (J Med Chem, 1989).
Values belong to the compound of their own block, whether it stands above or below them.

Tests used:
[1] = biological target: T1, Arachidonate 12-lipoxygenase (Rattus norvegicus) (UniProt Q02759); test: In vitro inhibitory activity against rat platelet 12-lipoxygenase at 10 uM
T1 sequence (whole entry): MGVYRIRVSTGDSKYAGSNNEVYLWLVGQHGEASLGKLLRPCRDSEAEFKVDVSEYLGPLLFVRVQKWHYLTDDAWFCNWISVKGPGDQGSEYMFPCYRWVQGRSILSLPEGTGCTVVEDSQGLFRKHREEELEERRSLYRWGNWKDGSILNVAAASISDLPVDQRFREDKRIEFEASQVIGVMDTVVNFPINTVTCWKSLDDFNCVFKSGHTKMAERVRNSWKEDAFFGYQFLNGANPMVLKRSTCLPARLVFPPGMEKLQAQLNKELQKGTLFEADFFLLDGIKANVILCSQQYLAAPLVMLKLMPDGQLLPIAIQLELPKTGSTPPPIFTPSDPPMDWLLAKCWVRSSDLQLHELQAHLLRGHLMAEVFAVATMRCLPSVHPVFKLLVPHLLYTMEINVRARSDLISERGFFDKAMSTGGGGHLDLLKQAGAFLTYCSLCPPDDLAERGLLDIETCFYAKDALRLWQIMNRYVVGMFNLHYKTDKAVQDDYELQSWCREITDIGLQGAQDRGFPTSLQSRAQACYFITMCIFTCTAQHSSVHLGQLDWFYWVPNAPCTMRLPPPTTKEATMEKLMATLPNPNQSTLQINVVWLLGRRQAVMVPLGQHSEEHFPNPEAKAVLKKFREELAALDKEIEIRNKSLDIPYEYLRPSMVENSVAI
How it was run: (§1)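 Cell-free cytosolic 12-lipoxygenase from Sprague-Dawley rat platelets (0.4 mg/mL), preincubated 5 min at 30 °C with compound in DMSO (≤0.1% final), 25 mM Tris pH 7.4, 1 μM indomethacin, 100 μM glutathione; reaction started with 6 μM [14C]arachidonic acid and quenched with citric acid/NDGA after 3 min. 12-HETE isolated by TLC and counted by scintillation; % inhibition, duplicate.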

[2] = biological target: T2, Cyclooxygenase (Rattus norvegicus) (UniProt P35355+Q63921); test: In vitro inhibitory activity against rat polymorphonuclear leukocyte Prostaglandin G/H synthase at 100 uM; format: protein assay
How it was run: (§2)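 Glycogen-elicited peritoneal PMNs from Sprague-Dawley rats were homogenized at 0 °C in 0.1 M Tris-HCl pH 8.2 with 10 μM NDGA. Compound (DMSO ≤0.1%) was preincubated 5 min at 37 °C, then 8 μM [14C]arachidonic acid with 4 mM glutathione and epinephrine was added for 10 min. TxB2 and PGF2α were measured by TLC and scintillation counting.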

[3] = biological target: T3, Polyunsaturated fatty acid 5-lipoxygenase (Homo sapiens) (UniProt P09917); test: In vitro inhibitory activity against polymorphonuclear leukocyte 5-lipoxygenase in human cell at 10 uM
T3 sequence (whole entry): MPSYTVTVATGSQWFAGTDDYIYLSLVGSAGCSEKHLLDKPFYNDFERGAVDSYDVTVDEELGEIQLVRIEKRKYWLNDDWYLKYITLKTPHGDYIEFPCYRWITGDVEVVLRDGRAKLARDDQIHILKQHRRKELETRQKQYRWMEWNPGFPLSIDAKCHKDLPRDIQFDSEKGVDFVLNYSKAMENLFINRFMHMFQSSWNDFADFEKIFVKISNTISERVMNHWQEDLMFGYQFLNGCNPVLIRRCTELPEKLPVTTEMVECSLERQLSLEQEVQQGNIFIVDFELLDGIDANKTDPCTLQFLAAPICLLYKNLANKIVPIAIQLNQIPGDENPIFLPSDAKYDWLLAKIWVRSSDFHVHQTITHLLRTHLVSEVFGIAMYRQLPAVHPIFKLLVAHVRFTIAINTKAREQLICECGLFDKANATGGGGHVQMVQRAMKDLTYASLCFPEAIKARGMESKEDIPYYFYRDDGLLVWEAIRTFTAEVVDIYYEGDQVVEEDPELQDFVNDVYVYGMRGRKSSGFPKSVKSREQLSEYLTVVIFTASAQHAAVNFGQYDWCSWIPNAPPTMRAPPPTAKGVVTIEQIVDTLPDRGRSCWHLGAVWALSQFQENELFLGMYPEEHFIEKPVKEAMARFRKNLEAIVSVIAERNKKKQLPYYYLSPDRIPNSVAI
How it was run: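 Human PMNs from venous blood of a healthy volunteer (EDTA) were purified by dextran sedimentation, a Percoll gradient and NH4Cl red-cell lysis (>90% pure). They were held in Ca/Mg PBS with 1 mg/mL glucose and 1 μM indomethacin, then challenged with A23187 (0.8 μM) and [14C]arachidonic acid (4 μM) for 3 min. 5-HETE was measured by TLC and scintillation counting.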

[4] = test system: 5-lipoxygenase (Cavia porcellus); test: Inhibitory activity against polymorphonuclear leukocyte 5-lipoxygenase using guinea pig supernatant at 10 uM
[5] = biological target: T1, Arachidonate 12-lipoxygenase (Rattus norvegicus); test: In vitro inhibitory activity against rat platelet 12-lipoxygenase at 100 uM; how it was run: as §1
Cyclooxygenase = biological target: T4, Cyclooxygenase (Rattus norvegicus, UniProt P35355+Q63921); test: (§3) In vitro inhibitory activity against rat polymorphonuclear leukocyte Prostaglandin G/H synthase; format: functional; how it was run: as §2
T4 sequence (P35355 whole entry): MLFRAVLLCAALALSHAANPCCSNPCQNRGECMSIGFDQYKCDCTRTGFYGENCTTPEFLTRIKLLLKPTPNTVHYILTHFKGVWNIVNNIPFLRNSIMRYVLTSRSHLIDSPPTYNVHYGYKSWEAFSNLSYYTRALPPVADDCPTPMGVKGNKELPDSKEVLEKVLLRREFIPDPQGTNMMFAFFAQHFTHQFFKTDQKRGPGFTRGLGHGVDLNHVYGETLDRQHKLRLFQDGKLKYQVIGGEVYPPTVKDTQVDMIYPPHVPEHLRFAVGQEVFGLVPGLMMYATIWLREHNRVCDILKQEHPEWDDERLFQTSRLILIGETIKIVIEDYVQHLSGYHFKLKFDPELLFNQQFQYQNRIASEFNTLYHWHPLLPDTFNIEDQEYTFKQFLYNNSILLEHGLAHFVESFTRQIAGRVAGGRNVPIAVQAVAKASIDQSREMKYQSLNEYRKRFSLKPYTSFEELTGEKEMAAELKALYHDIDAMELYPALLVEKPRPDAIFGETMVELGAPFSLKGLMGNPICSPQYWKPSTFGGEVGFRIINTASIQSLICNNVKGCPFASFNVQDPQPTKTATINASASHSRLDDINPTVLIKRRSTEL
T4 sequence (Q63921 whole entry): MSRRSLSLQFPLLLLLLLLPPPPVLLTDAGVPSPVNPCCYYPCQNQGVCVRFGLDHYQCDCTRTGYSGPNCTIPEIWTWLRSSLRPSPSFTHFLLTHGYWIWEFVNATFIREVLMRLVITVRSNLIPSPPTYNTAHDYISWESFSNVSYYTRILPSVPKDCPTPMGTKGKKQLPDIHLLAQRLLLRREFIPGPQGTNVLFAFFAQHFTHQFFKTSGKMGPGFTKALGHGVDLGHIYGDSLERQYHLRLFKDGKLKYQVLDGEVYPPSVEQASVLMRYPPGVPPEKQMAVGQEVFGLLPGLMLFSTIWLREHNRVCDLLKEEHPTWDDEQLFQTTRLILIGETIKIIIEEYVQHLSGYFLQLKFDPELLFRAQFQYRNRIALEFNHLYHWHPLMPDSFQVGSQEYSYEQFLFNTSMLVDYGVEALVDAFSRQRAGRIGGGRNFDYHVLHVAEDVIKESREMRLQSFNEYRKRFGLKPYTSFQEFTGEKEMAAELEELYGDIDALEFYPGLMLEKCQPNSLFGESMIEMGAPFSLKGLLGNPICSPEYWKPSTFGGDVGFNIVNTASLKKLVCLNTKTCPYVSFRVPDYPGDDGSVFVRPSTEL

[6] = biological target: T5, Polyunsaturated fatty acid 5-lipoxygenase (Homo sapiens, UniProt P09917); test: In vitro inhibition of polymorphonuclear leukocyte derived human 5-lipoxygenase
T5 sequence (P09917 whole entry): T3 sequence (whole entry)
How it was run: (§4)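 PMNs from venous blood of healthy volunteers, isolated by dextran sedimentation and Percoll gradient (>90% pure) and held in Ca/Mg PBS with 1 mg/mL glucose and 1 μM indomethacin. Challenged with calcium ionophore and [14C]arachidonic acid for 3 min. 5-HETE measured by TLC and scintillation counting; IC50 read graphically.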

Cavia porcellus [7] = test: In vivo inhibitory activity against guinea pig systemic anaphylaxis when administered a compound dose (60 mg/kg) perorally; format: functional; conditions: po
How it was run: (§5)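 Male Hartley guinea pigs sensitised ip with ovalbumin (2.7 mg/kg) plus LPS adjuvant, then challenged 2 weeks later with 1% ovalbumin aerosol for 30 s. Pretreated with pyrilamine, indomethacin and propranolol 20 min before challenge. Compound given in PEG 400 1 h before challenge.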

[8] = biological target: T6, Cysteinyl leukotriene receptor 1 (Cavia porcellus, UniProt Q2NNR5); test: Activity to bind against [3H]LTD4 radioligand in guinea pig
T6 sequence (Q2NNR5 whole entry): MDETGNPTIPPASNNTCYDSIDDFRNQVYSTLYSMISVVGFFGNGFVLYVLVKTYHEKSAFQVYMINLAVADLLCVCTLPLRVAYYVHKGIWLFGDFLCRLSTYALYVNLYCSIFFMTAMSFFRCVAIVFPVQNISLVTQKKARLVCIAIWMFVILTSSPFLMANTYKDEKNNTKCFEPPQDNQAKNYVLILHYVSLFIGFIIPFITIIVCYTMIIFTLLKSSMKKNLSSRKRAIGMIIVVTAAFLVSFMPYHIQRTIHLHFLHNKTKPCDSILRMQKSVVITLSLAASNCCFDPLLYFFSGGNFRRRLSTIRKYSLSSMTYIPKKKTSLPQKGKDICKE

Mus musculus [9] = test: In vivo inhibitory activity against mouse ear inflammation when administered a compound dose (1 mg/ear); format: functional
How it was run: (§6)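 Compound or ethanol vehicle applied topically to one ear of male DBA/2J mice 60 min before arachidonic acid (2 mg/ear). […] Groups of 5 mice.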

[10] = biological target: T2, Cyclooxygenase (Rattus norvegicus); test: as §3; format: protein assay; conditions: concentration not given here; how it was run: as §2
[11] = biological target: T7, Polyunsaturated fatty acid 5-lipoxygenase (Rattus norvegicus, UniProt P12527); test: In vitro inhibition of rat polymorphonuclear leukocyte 5-lipoxygenase
T7 sequence (P12527 whole entry): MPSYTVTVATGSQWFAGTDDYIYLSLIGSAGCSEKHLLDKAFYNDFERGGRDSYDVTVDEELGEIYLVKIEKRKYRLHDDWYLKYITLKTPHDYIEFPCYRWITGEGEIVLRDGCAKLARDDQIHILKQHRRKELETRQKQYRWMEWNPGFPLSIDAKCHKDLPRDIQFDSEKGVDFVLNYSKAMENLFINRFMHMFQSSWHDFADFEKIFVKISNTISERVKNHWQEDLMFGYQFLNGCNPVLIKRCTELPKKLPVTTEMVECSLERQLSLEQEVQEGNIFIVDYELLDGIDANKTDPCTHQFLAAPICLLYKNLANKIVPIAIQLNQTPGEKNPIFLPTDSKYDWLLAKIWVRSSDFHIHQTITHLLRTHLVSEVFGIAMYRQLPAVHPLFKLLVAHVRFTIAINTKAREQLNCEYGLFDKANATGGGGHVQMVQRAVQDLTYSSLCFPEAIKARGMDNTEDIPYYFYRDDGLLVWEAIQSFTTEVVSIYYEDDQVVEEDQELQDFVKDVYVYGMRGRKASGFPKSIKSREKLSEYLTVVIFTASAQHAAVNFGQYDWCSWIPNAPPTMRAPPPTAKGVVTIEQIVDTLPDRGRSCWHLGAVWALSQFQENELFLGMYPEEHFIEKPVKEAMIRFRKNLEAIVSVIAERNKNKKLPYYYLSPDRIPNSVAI
How it was run: (§7)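 Intact glycogen-elicited peritoneal PMNs pooled from 4–5 Sprague-Dawley rats (250 g), preincubated 5 min at 30 °C with compound in DMSO (≤0.1% final) plus 1 μM indomethacin. Challenge with [14C]arachidonic acid (4 μM) and A23187 (0.8 μM) for 3 min. Extraction, TLC, 5-HETE by scintillation counting.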

Mus musculus [12] = test: In vivo inhibition of mouse ear inflammation; format: functional; design: concentration or dose not given beside the values; how it was run: as §6
[13] = biological target: T2, Cyclooxygenase (Rattus norvegicus); test: In vitro inhibitory activity against rat polymorphonuclear leukocyte Prostaglandin G/H synthase at 10 uM; format: protein assay
How it was run: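 Homogenate of glycogen-elicited rat peritoneal PMNs in 0.1 M Tris-HCl pH 8.2 with 10 μM NDGA, preincubated 5 min at 37 °C with compound (≤0.1% DMSO). [14C]arachidonic acid (8 μM) added with 4 mM glutathione and epinephrine; 10 min reaction. TxB2 and PGF2α separated by TLC and counted.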

[14] = biological target: T3, Polyunsaturated fatty acid 5-lipoxygenase (Homo sapiens); test: In vitro inhibitory activity against polymorphonuclear leukocyte 5-lipoxygenase in human cell at 1 uM; how it was run: as §4
Cavia porcellus [15] = test: In vivo inhibitory activity against guinea pig systemic anaphylaxis when administered a compound dose (200 mg/kg) perorally; format: functional; conditions: po; how it was run: as §5
[16] = biological target: T8, Polyunsaturated fatty acid 5-lipoxygenase (Rattus norvegicus) (UniProt P12527); test: In vitro inhibitory activity against polymorphonuclear leukocyte 5-lipoxygenase in rat cell at 3 uM; how it was run: as §7
T8 sequence (whole entry): T7 sequence (P12527 whole entry)

SMILES: CN(O)C(=O)Cc1ccc(OCc2ccc3ccccc3n2)cc1
IC50 [6]: 1 µM
inhibition in vivo at 60 mg/kg (Cavia porcellus [7]): 94%
Ki [8]: 1 µM
Inhibition (Mus musculus [9]): 48%
inhibition [10]: < 10%
IC50 [11]: 0.35 µM

SMILES: CC(c1ccccc1)N(O)C(=O)Cc1ccc(OCc2ccccc2)cc1 (stereo not drawn)
Inhibition (Mus musculus [12]): 47%
inhibition [13]: 38%

SMILES: O=C(CCCc1ccccc1)NO [PHENYLBUTYRYLHYDROXAMIC ACID]
inhibition [14]: -8%
Inhibition (Mus musculus [12]): 28%
inhibition in vivo at 200 mg/kg (Cavia porcellus [15]): 11%
inhibition [16]: 11%

Results, then the compound that gave them:

inhibition [1]: < 10%
inhibition [2]: < 10%
inhibition [3]: < 10%
inhibition [4]: 12%
SMILES: O=C(CCCc1ccccc1)NCCc1ccccc1

inhibition [5]: < 10%
IC50 (Cyclooxygenase): 75 µM
SMILES: O=C(c1ccc(OCc2ccccc2)cc1)N(O)CCc1ccccc1
